Results from different studies.
Compare with care: the assays were run in different laboratories.
Observed: microbial growth

C/C=C/C/C=C/CCC(=O)[C@H]1O[C@H]1C(N)=O  MIC (Saccharomyces cerevisiae): 10 to 12 µM
Cc1cc(=O)[nH]n1C(=O)c1ccc(-n2c(C)ccc2C)cc1  MIC (Saccharomyces cerevisiae; broth dilution; ATCC9763): 250 µg/mL
CC[C@@H]([C@H](C)O)n1ncn(-c2ccc(N3CCN(c4ccc(OC[C@@H]5CO[C@@](Cn6cncn6)(c6ccc(F)cc6F)C5)cc4)CC3)cc2)c1=O  MIC (Saccharomyces cerevisiae; BY4743; 72 h): < 0.3 µM
O=[N+]([O-])c1cc(-c2nc(-c3ccc(Oc4ccc(C(F)(F)F)cc4)cc3)no2)cnc1O  MIC (Clostridioides difficile; broth dilution; ATCC43255; 48 h): 2 to 4 µg/mL
Cl.NCc1ccc(Oc2ccc(-c3noc(-c4ccc(O)cc4)n3)cc2)cc1  MIC (Clostridioides difficile; broth dilution; 48 h): 6 µg/mL
Cc1ccc(C)n1-c1ccc(-c2nnc(-c3c(Cl)cccc3Cl)[nH]2)cc1  MIC (Saccharomyces cerevisiae; broth dilution; ATCC9763): 2 µg/mL
Oc1ccc(-c2nc(-c3ccc(Oc4ccc(C(F)(F)F)cc4)cc3)no2)cc1F  MIC (Clostridioides difficile; broth dilution; ATCC43255; 48 h): 2 to 4 µg/mL
Cl.Oc1ccc(-c2nc(-c3ccc(Oc4ccc5c(c4)CNCC5)cc3)no2)cc1  MIC (Clostridioides difficile; broth dilution; 48 h): 4 µg/mL
CC(C)(C)C(=O)C(Oc1ccc(Cl)cc1)n1ccnc1 (centres unmarked)  MIC (Saccharomyces cerevisiae): 20 to 25 µM
Cc1cc(C)n(C(=O)c2ccc(-n3c(C)ccc3C)cc2)n1  MIC (Saccharomyces cerevisiae; broth dilution; ATCC9763): > 500 µg/mL
O=C(O)Cc1ccccc1Oc1ccc(-c2noc(-c3ccc(O)cc3)n2)cc1  MIC (Clostridioides difficile; broth dilution; 48 h): > 50 µg/mL
Cc1ccc(C)n1-c1ccc(-c2nnc(-c3cccc([N+](=O)[O-])c3)[nH]2)cc1  MIC (Saccharomyces cerevisiae; broth dilution; ATCC9763): 31.2 µg/mL
O=C(O)COc1cccc(Oc2ccc(-c3noc(-c4ccc(O)cc4)n3)cc2)c1  MIC (Clostridioides difficile; broth dilution; 48 h): 50 µg/mL
Cc1ccc(C)n1-c1ccc(-c2nnco2)cc1  MIC (Saccharomyces cerevisiae; broth dilution; ATCC9763): 125 µg/mL
CC1(C)S[C@@H]2[C@H](NC(=O)[C@H](N)c3ccccc3)C(=O)N2[C@H]1C(=O)O  MIC (Shigella sonnei; broth dilution; ATCC25931): 4 µg/mL
CC(CN)c1ccc(Oc2ccc(-c3noc(-c4ccc(O)cc4)n3)cc2)cc1.Cl (racemic)  MIC (Clostridioides difficile; broth dilution; 48 h): 16 µg/mL
C[C@@H]1[C@H](O)[C@@H](C)/C=C/C=C/C=C/C=C/C=C/C=C/C=C/[C@H](O[C@@H]2O[C@H](C)[C@@H](O)[C@H](N)[C@@H]2O)C[C@@H]2O[C@](O)(C[C@@H](O)C[C@@H](O)[C@H](O)CC[C@@H](O)C[C@@H](O)CC(=O)O[C@H]1C)C[C@H](O)[C@H]2C(=O)O  MIC (Saccharomyces cerevisiae): 0.5 µg/mL
